pPAFAH FP inh = inhibitors of human plasma PAF acetylhydrolase (pPAFAH) | Q13093 | recombinant pPAFAH, FP-rhodamine probe fluorescence polarization | inhibition, % at 3.39 µM | actives 1.5% (n = 330,000);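 active means inhibition above the mean inhibition across the screen plus 3 SD, cut at about 25% in these data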;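 further: inhibitors block binding of the rhodamine activity-based probe so polarization drops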
Target sequence (Q13093 whole entry, looked up): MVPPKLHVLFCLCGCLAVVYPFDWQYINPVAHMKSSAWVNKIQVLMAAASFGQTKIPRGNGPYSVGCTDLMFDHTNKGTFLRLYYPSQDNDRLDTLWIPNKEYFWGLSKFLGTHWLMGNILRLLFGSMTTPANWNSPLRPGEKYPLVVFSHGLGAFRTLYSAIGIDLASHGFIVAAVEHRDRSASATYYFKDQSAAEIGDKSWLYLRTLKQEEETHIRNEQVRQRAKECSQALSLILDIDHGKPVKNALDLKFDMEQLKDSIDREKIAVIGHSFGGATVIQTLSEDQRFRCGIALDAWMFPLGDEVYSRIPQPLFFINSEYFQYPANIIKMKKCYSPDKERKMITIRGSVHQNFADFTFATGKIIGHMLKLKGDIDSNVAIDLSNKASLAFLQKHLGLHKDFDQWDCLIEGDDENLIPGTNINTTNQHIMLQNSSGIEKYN
PAFAH2 inh = PAFAH2 (human) inhibition; Q99487; inhibition, % at 3.39 µM; AID 492956; actives 0.99% (n = 340,000); recombinant PAFAH2, FP-rhodamine activity probe, fluorescence polarization;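 active means inhibition above the mean over all tested compounds plus 3 SD, cut at about 30% in these data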;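 further: inhibitors block probe labeling of enzyme so polarization drops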
PAFAH1B2 FP inh = PAFAH1B2 (human) inhibition; P68402; recombinant PAFAH1B2, FP-rhodamine activity probe, fluorescence polarization; inhibition, % at 3.39 µM; actives 1.2% (n = 340,000); AID 492953;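 active means inhibition above the mean of all tested compounds plus 3 SD, cut at about 24% in these data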
Target sequence (P68402 whole entry, looked up): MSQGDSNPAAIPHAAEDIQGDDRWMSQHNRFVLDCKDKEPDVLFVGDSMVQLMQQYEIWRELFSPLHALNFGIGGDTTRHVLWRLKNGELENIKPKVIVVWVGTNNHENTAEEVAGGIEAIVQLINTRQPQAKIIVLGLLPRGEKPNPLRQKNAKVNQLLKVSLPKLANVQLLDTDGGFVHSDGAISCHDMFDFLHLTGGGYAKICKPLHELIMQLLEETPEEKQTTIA
PAFAH1B3 FP inh = PAFAH1B3 (human) inhibition. inhibition, % at 3.39 µM. actives 0.28% (n = 340,000). recombinant PAFAH1B3, FP-rhodamine probe, fluorescence polarization. Q15102;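 active means inhibition above the screen-wide average of all tested compounds plus 3 SD, cut at about 25% in these data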
PREPL inh = inhibitors of human prolyl oligopeptidase-like enzyme PREPL; Q4J6C6; recombinant PREPL, fluorescence polarization activity-based probe; inhibition, % at 5.96 µM; actives 0.68% (n = 320,000); AID 2751; in the data active means inhibition above about 43%
Apaf-1 inh = blocks human Apaf-1 apoptosome activity; inhibition, % at 20 µM; reconstituted apoptosome caspase-3 activity, DEVD-Rh110 fluorescence; actives 0.71% (n = 330,000); O14727; active means inhibition of at least 40% at 20 µM
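Material: cell-free apoptosome with Apaf-1, procaspase-3 and caspase-9; Buffer or medium: Hepes pH 7.5 with detergent and BSA; Reagent: cytochrome c trigger plus (Z-DEVD)2-Rh110 caspase-3 substrate; Times: compound with Apaf-1, dATP, procaspase-3 30 min, then 50 min reaction, room temperature; Technique: Rh110 fluorescence intensity.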
PAFAH2 FP conf = PAFAH2 (human) inhibition, confirmed; inhibition, % at 3.39 µM; recombinant PAFAH2, FP-rhodamine activity probe, fluorescence polarization; actives 65% (n = 2,300); shares compounds with PAFAH2 inh;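 active means mean inhibition over three repeats above a set limit taken from the earlier primary screen, cut at about 30% in these data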;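 further: inhibitor blocks binding of rhodamine activity probe so polarization falls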
Large screens that a line does not name were inactive (follow-up assays come after a bar, where shown). An excerpt weighted towards active compounds, which were near 3.5% of everything screened.

CCOc1ccc(C(=O)NCc2ccco2)cc1OCC	none
CC(=O)OCCN1C(=O)c2ccc(-c3nc4ccccc4c(=O)o3)cc2C1=O	PAFAH2 inh 53 | PAFAH2 FP conf 46
C=CCSc1nnc(NC(=O)C2CC(=O)N(c3ccc4c(c3)OCCO4)C2)s1 (centres undefined)	none
COc1cccc(NC(=O)CN(C)C(=O)c2ccc(NS(=O)(=O)c3ccc(F)cc3)cc2)c1	none
CC(C)C(C)N(Cc1ccc(C(=O)O)cc1)C(=O)c1ccc2ccccc2n1 (centres undefined)	none
CC1CCN(C(=O)COC(=O)c2ccc3c(c2)OCCO3)CC1	PAFAH2 inh 46 | PAFAH2 FP conf 30
O=C(CSc1cccc[n+]1[O-])C12CC3CC(CC(C3)C1)C2	PAFAH2 inh 48 | PAFAH2 FP conf 46
COc1ccccc1NS(=O)(=O)c1ccc(O)c(C(=O)OCC(=O)N2c3ccccc3CC2C)c1 (centres undefined)	PAFAH2 inh 57 | PAFAH2 FP conf 47
Cc1noc(C)c1COc1ccc(C(=O)OCC(=O)Nc2cccc(S(=O)(=O)N3CCOCC3)c2)cc1	PAFAH2 inh 72 | PAFAH2 FP conf 65
CSCCC(NS(=O)(=O)c1ccc(Cl)c(Cl)c1)C(=O)O (centres undefined)	PAFAH2 inh 68 | PAFAH2 FP conf 71
CC(C)c1ccc(NC(=O)COC(=O)CC2CCCC2)cc1	PAFAH2 inh 54 | PAFAH2 FP conf inactive
C/C(=N\N=C1\NC(=O)CS1)c1cccs1	none
Cc1[nH]n(C(N)=S)c(=O)c1N=Nc1ccccc1C(F)(F)F	none
O=C(CNC(=O)c1cccs1)OCc1ccc(Cl)cc1	none
CCOC(=O)c1c(C)[nH]c(C)c1S(=O)(=O)NCC1CCN(Cc2ccccc2OC)CC1	none
CC1CC(C)CN(C(=O)CN2C(=O)NC3(CCCCCCC3)C2=O)C1 (centres undefined)	none
O=C(COC(=O)c1ccccc1)NC12CC3CC(CC(C3)C1)C2	PAFAH2 inh 79 | PAFAH2 FP conf 89
Cc1ccc(NC(=O)CN2C(=O)COc3ccc(S(=O)(=O)N4CCOCC4)cc32)cc1N(C)C	none
N#Cc1ccccc1Sc1ccccc1C(=O)OCC(=O)NC12CC3CC(CC(C3)C1)C2	PAFAH2 inh 50 | PAFAH2 FP conf 47
O=C(Nc1ccc(F)c(Cl)c1)NC1CC1	none
Cc1ccc2nc(-c3ccccc3C)oc(=O)c2c1	PAFAH2 inh 65 | PAFAH2 FP conf 45
Cc1nc(C/C(=N\N)c2ccc(O)cc2O)cs1	none
CCC(=O)N1CCC(NC(=O)Nc2ccc(OC(F)(F)F)cc2)CC1	none
COc1ccc(NC(=O)COC(=O)c2cc3c(s2)CCC3)cc1	PAFAH2 inh 77 | PAFAH2 FP conf 82
O=C(CCS(=O)(=O)c1ccc(Cl)cc1)N1CCN(S(=O)(=O)c2cccs2)CC1	PAFAH2 inh 51 | PAFAH2 FP conf 40
O=S(=O)(c1ccc(-c2csc(Nc3ccc(Br)cc3)n2)cc1)N1CCCC1	PAFAH2 inh 30 | PAFAH2 FP conf inactive
NC(=O)Nc1ccc(C(=O)OCC(=O)Nc2cccc(S(=O)(=O)NC3=NCCCCC3)c2)cc1	PAFAH2 inh 61 | PAFAH2 FP conf 65
Cc1cc(NC(=O)COC(=O)CC2CCCC2)c([N+](=O)[O-])cc1C	PAFAH2 inh 56 | PAFAH2 FP conf inactive
Cc1ccc(C(=O)ONc2ccc(N=NC(=O)c3ccccc3O)cc2)cc1	PAFAH2 inh 45 | PAFAH2 FP conf inactive
Cc1cccc(C)c1NC(=O)CN1C(=O)S/C(=C\c2cccn2-c2cccc(C(=O)O)c2)C1=O	none
C/C(CC(C)C)=N\Nc1ccc(S(N)(=O)=O)cc1[N+](=O)[O-]	none
O=C(COC(=O)c1ccc([N+](=O)[O-])o1)NCCCc1ccccc1	none
C#C[C@]1(O)CC[C@H]2[C@@H]3CCc4cc(OC5CCCC5)ccc4[C@H]3CC[C@@]21C	PAFAH2 inh 53 | PAFAH2 FP conf 51
CC1=CC(=O)C=C(C)C1=NOc1ccc([N+](=O)[O-])cc1	none
Oc1cccc(CCC2CCCCN2Cc2cn[nH]c2-c2ccc3c(c2)OCO3)c1 (centres undefined)	none
CC1CC(C)CN(Cc2nc(N)nc(Nc3ccc4ccccc4c3)n2)C1 (centres undefined)	none
Cc1ccc(-c2ccc(/C=N/NC(=O)Cc3nnc(N)s3)o2)cc1Cl	PAFAH2 inh 55 | PAFAH2 FP conf inactive
O=c1oc(-c2cccc([N+](=O)[O-])c2)nc2ccccc12	PAFAH2 inh 43 | PAFAH2 FP conf 48
CCS(=O)(=O)c1ccc(O)c(NC(=O)CC2(CC(=O)O)CCCC2)c1	PAFAH2 inh 37 | PAFAH2 FP conf inactive
CCOc1ccc(N=Nc2c(=O)[nH]n3c(=O)c4c([nH]c23)CCCC4)cc1	none
COCCN(C(=O)COC(=O)CCn1c(C)csc1=O)c1c(N)n(Cc2ccccc2)c(=O)[nH]c1=O	none
COc1cc(NC(=O)Nc2cccc(Cl)c2)c(C(=O)O)cc1OC	PAFAH2 inh 32 | PAFAH2 FP conf inactive
CCCc1ccc(OCC(=O)Nc2cc(S(=O)(=O)CC)ccc2O)cc1	PAFAH2 inh 33 | PAFAH2 FP conf inactive
CCOc1ncccc1C(=O)OCC(=O)Nc1cccc(S(N)(=O)=O)c1	PAFAH2 inh 33 | PAFAH2 FP conf inactive
O=C(COC(=O)c1ccccc1O)Nc1ncc(Cl)cc1Cl	PAFAH2 inh 33 | PAFAH2 FP conf inactive
CCCC1C(=O)N(Cc2ccccc2)C(=O)CC1C (centres undefined)	none
CCOc1ccc(S(=O)(=O)NC(C)(C)C)cc1-c1nc2c(C(C)(C)C)nn(C)c2c(=O)[nH]1	none
CC1CCN(C(=O)COC(=O)c2cccs2)CC1	PAFAH2 inh 35 | PAFAH2 FP conf inactive
Cc1ccsc1C(=O)OCc1nnc(-c2ccccc2)o1	PAFAH2 inh 51 | PAFAH2 FP conf inactive
Cc1cc(-c2nc3ccccc3c(=O)o2)ccc1[N+](=O)[O-]	PAFAH2 inh 70 | PAFAH2 FP conf 70
CC(CC(F)(F)F)N1CCC(n2nccc2NC(=O)CCOc2ccccc2)CC1 (centres undefined)	none
O=C(NC1CCN(c2ncccn2)CC1)c1cccc(F)c1	none
NC(=O)COc1c(-c2ccc(Br)o2)oc2ccccc2c1=O	PAFAH2 inh 31 | PAFAH2 FP conf inactive
Cc1ccc(C(=O)ONc2ccc(N=O)cc2)cc1	PAFAH2 inh 57 | PAFAH2 FP conf 52
CCOC(=O)c1cnc(N)nc1C(F)(F)F	none
CC(C)C(=O)N(c1ccc2oc(=O)sc2c1)S(=O)(=O)c1cccs1	PAFAH2 inh 44 | PAFAH2 FP conf 42
CC(=O)N1CCN(c2nc(C)nc3sc4c(c23)CCC(C)C4)CC1 (centres undefined)	PAFAH2 inh 30 | PAFAH2 FP conf inactive
COc1ccc(S(=O)(=O)N2CCOCC2)cc1NC(=O)CN1CCCc2ccccc21	PAFAH2 inh 66 | PAFAH2 FP conf 56
